Measurements from PubChem BioAssay AID821 (SRMLSC, 2007).

Tested on: LL 47 lung fibroblast viability, ATP luminescence
Assay: LL 47 lung fibroblast growth inhibition, concentration-response, selectivity test for endothelial growth inhibitor program, cellular, luminescent ATP readout (AID 821);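 further: cells exposed to compound for 72 h at 37 °C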
Procedure, shortened: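 Assay system: LL 47 human lung fibroblast cells | Amount: 1,150 cells/well | Schedule: 72 h exposure, 37 °C | Measured by: CellTiter-Glo luminescence | Measure: Percent viability relative to untreated wells, EC50 via 4-parameter fit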

SMILES	EC50 [µM]
Cc1cc(C)n(-c2nc3ccccc3c(=O)n2OCC(=O)OCc2ccccc2)n1	4
O=C(Nc1ccc(N2CCOCC2)cc1)Nc1ccc2nc(-c3ccco3)c(-c3ccco3)nc2c1	2.18
COC(=O)CS(=O)(=O)c1nnc([C@H](Cc2ccccc2)NC(=O)OC(C)(C)C)o1	7.97
CC1CC(C)CN(S(=O)(=O)c2ccc(C(=O)NCCCn3ccnc3)cc2)C1 (stereo not drawn)	1.77
COCc1cc(CN2CCCC2)c(O)c2ncccc12	11.7
O=C(C#Cc1cccc([N+](=O)[O-])c1)c1ccccc1	18.5
COCCCn1[nH]c2c3c(ccc2c1=O)C(=O)c1ccccc1C3=O	17
CCCCCCc1cc2cc(-c3nnc(-c4ccccc4)o3)c(=O)oc2cc1O	20.3
OCc1ccc(O)c2ncccc12	9.4
O=C(CCS(=O)(=O)c1ccccc1)Nc1nc2c(s1)CCCC2	14.3
COc1ccc2oc(=O)c(-c3nnc(NCc4ccco4)s3)cc2c1	8
CCCCn1c(=O)c(C(=O)Nc2cnccn2)c(O)c2ccccc21	16.1
CCOC(=O)c1c(NC(=O)CCl)sc(C(=O)N(CC)CC)c1C	6.25
COc1cc(NC(=O)c2cccs2)c(C(=O)OCC(=O)NCc2ccccc2)cc1OC	20.6
Cc1ccc(-c2nn3c(C)nnc3s2)cc1NC(=O)c1ccc(-c2cccc(Cl)c2)o1	13.1
Cc1cc2c(N=O)c(NO)ccc2[nH]1	2.93
CC1=CC(C)(C)Nc2ccc(OC(=O)c3cccnc3)cc21	7.47
C#CCn1c(=NC(=O)c2ccc(Br)s2)sc2cccc(OC)c21	20.1
COC(=O)c1ccc2c(=O)n(Cc3ccco3)c(SCC(=O)Nc3ccc(C)c(Cl)c3)nc2c1	4.07
CCCCCCOC(=O)C(C#N)c1nc2ccccc2nc1N1CCN(CC)CC1 (stereo not drawn)	17.6
COc1ccc(CC(=O)Nc2ccc(-c3nc4cc(C)ccc4o3)c(O)c2)cc1OC	18.6

SMILES	EC50 [µM]
Cc1cccc(NC(=O)Nc2cccc(Oc3c(F)c(F)c(F)c(F)c3F)c2)c1	17.5
N=c1c2c(-c3ccccc3)c(-c3ccccc3)n(Cc3ccco3)c2ncn1Cc1ccco1	7.06
COc1ccc2c(c1)c1nc3ccccc3nc1n2CC(=O)OC(C)C	15.5
O=C(Nc1ccc(-c2nc3c(ccc4ccccc43)o2)cc1)c1ccco1	10.9
Cn1c(=NC(=O)CCl)sc2ccccc21	< 0.039
CCOC(=O)c1ccccc1Nc1cn(C(C)=O)c2ccccc12	14.5
O=C(NNC(=O)c1ccc([N+](=O)[O-])o1)c1ccccc1	11.7
CC1=NOC(=O)/C1=C/c1ccc(-c2ccc(Cl)cc2)o1	13.9
c1ccc(-c2nc3nonc3nc2-c2ccccc2)cc1	15.2
CCOC(=O)c1c(NC(=O)CSc2nc(C)cc(C)c2C#N)sc(C(C)=O)c1C	13.5
Cc1ccccc1CS(=O)(=O)c1nnc([C@H](CC(C)C)NC(=O)OC(C)(C)C)o1	14.9
CN1CCN(CCCN2c3ccccc3Sc3ccc(C(F)(F)F)cc32)CC1	17.9
COc1cccc2sc(Nc3nc(C)c(C(C)=O)s3)nc12	5.54
O=c1[nH]c2ccccc2n1C1CCN(CCCC(c2ccc(F)cc2)c2ccc(F)cc2)CC1	13.6
O=C1Nc2ccccc2/C1=C/C(=O)c1cccs1	6.78
CCOC(=O)/C=C/S(=O)(=O)c1ccc(NC(C)=O)cc1	6.96
N=c1c2c(ncn1CCN1CCOCC1)Oc1ccc3ccccc3c1C2c1ccccc1 (stereo not drawn)	17.5
CCOC(=O)c1sc(SCC(=O)Nc2ccc(N(C)C)cc2)nc1N	11.8
COC(=O)NC(=C(Cl)Cl)S(=O)(=O)c1ccccc1	12.2
CC(C)(C)c1nn(-c2ccccc2)c2[nH]c(=O)c(CNCc3ccc4c(c3)OCO4)cc12	20.6
c1ccc(-c2nc(N3CCCCCC3)c3ccccc3n2)nc1	1.73

SMILES	EC50 [µM]
O=C(CSc1cccc2cccnc12)N1CCCC1	12.7
COc1cc(/C=C/c2ccc3cccc(OC)c3n2)c(OC(C)=O)c([N+](=O)[O-])c1	17.2
COCc1cc(=O)[nH]c(Nc2nc(C)c3ccccc3n2)n1	20.3
CC(=O)C(C(C)=O)c1c(Cl)c(O)c(O)c2c(C(=O)c3ccccc3)coc12	14.5
Oc1ccccc1-c1nnc(SCCN2CCOCC2)n1Cc1ccccc1	1.48
Cc1ccc(C2Oc3ccccc3C3=C2C(c2cccs2)n2ncnc2N3)cc1 (stereo not drawn)	19.1
CCOC(=O)c1c(CC(C)C)csc1NC=O	20.4
Cc1ccccc1CS(=O)(=O)c1nnc([C@H](Cc2ccccc2)NC(=O)OC(C)(C)C)o1	13.1
COc1ccccc1-c1nnc2n1N=C(c1ccc(O)c(O)c1)CS2	2.68
CCc1ccc2c(c1)/C(=C/C(=O)c1cccs1)C(=O)N2	3.48
N=c1n(CCN2CCCCC2)c2ccccc2n1CC(O)c1cccc(Br)c1 (stereo not drawn)	13.3
Oc1cccc2ccc(/C=C/c3cccs3)nc12	9.71
Oc1c(I)cc(Cl)c2cccnc12	11.4
Cc1ccc(C(=O)c2c(C)oc3c2C(=O)C(=O)c2ccccc2-3)cc1	3.46
COc1ccc2nc(Nc3nc(CSc4nnnn4-c4ccccc4)cc(=O)[nH]3)nc(C)c2c1	13.8
COc1ccc(CN=C(C)c2c(C(F)(F)F)[nH]n(-c3nc4ccccc4s3)c2=O)cc1	18
CS(=O)(=O)c1nc(-c2cccs2)cc(C(F)(F)F)n1	7.32
CCOC(=O)c1sc2nc(C(C)C)c3c(c2c1N)CC(C)(C)OC3	12.4
O=C(Cn1c(=O)n(CCCC(=O)NC2CCCC2)c(=O)c2ccccc21)NCCC1=CCCCC1	19.4
CN1C[C@H](CNC(=O)OCc2ccccc2)C[C@@H]2c3cccc4c3c(cn4C)C[C@H]21	15
COc1ccc(C(=O)C(CN2CCOCC2)c2ccccc2)cc1 (stereo not drawn)	4.7

SMILES	EC50 [µM]
O=C1CC(Sc2nnc(-c3ccccc3O)o2)C(=O)N1c1ccccc1 (stereo not drawn)	20.8
Cc1cc(C)c2c(=O)n(CC(=O)NCCCN3CCN(c4ccccc4F)CC3)sc2n1	10.2
CCSc1nnc(NC(=O)c2ccccn2)s1	16.5
Oc1c(C(Nc2ccccn2)c2ccccn2)ccc2cccnc12 (stereo not drawn)	5.55
CC(Nc1nc(N2CCCC2)nc2ccccc12)c1ccccc1 (stereo not drawn)	11.7
COc1ccc(S(=O)(=O)Nc2ccc(O)c3ccccc23)cc1	13.1
c1ccc(-c2noc(-c3ccc4c(c3)OCO4)n2)nc1	10.5
c1ccc2c(c1)oc1c(Nc3ccc(CN4CCOCC4)cc3)ncnc12	17.2
O=C(Oc1ccccc1)c1cccc2cccnc12	6.87
COc1ccc(-c2ccc(C#N)c(SCC(=O)Nc3sc4c(c3C#N)CCC4)n2)cc1OC	20.1
CCN(CC)CCn1c(=N)n(CCOc2ccccc2)c2ccccc21	10.7
CC(C)COC(=O)c1ccc2c(c1O)C(=O)c1ccccc1C2=O	17.9
Cc1ccc(NC(=O)c2cc(NC(=O)c3ccco3)ccc2N2CCCCC2)cc1	18
O=c1ccsn1Cc1ccccc1	7.57
O=S(=O)(c1ccc2c(c1)nc(COc1ccc(Cl)cc1)n2CC1CCCO1)N1CCOCC1 (stereo not drawn)	8.4
O=c1c(Cl)c(NCCCO)cnn1-c1nc2ccccc2[nH]1	6.3
CC(C)=CCC/C(C)=C/CCC(C)NCCN1CCNCC1 (stereo not drawn)	10.4
COC(=O)Nc1ccc(S(=O)(=O)N2c3ccccc3CCC2C)cc1 (stereo not drawn)	12.5
COc1ccc(C(=O)C(CN2CCOCC2)c2ccccc2)cc1F (stereo not drawn)	5.53
COc1cc(C(=O)Oc2c(CN3CCOCC3)cc(Cl)c3cccnc23)cc(OC)c1OC	4.05
